Values after ≈ are worked out from the molar mass of the structure shown. Active and inactive are the calls of the source. No cut-off for these calls is given here.
Columns and labels:
Escherichia coli [1] = experiment: Antibacterial activity against Escherichia coli ATCC 25938 at 1 to 1000 ug/ml after overnight incubation by disc diffusion method; format: functional
Summary of the method: (§1)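 Disc diffusion on Mueller-Hinton agar. Plates seeded with 0.1 ml bacterial suspension (2 × 10^6 cfu/ml). Sterile 6 mm paper discs were impregnated with compound solutions at 1–1000 µg/ml and incubated at 37 °C overnight. Read-out was the diameter of the clear inhibition zone. Stocks were 1 mg/ml in 4% Tween 80 or 4% propylene glycol.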

Klebsiella pneumoniae [2] = experiment: Antibacterial activity against Klebsiella pneumoniae isolate J/1/4 at 1 to 1000 ug/ml after overnight incubation by disc diffusion method; format: functional; summary of the method: as §1
Staphylococcus aureus [3] = experiment: Antibacterial activity against Staphylococcus aureus ATCC 25923 at 1 to 1000 ug/ml after overnight incubation by disc diffusion method; format: functional; summary of the method: as §1
Pseudomonas aeruginosa [4] = experiment: Antibacterial activity against Pseudomonas aeruginosa ATCC 27853 at 1 to 1000 ug/ml after overnight incubation by disc diffusion method; format: functional; summary of the method: as §1
Vibrio cholerae [5] = experiment: Antibacterial activity against Vibrio cholerae isolate 7201 at 1 to 1000 ug/ml after overnight incubation by disc diffusion method; format: functional
Vibrio cholerae [6] = experiment: Antibacterial activity against Vibrio cholerae isolate 720 at 1 to 1000 ug/ml after overnight incubation by disc diffusion method; format: functional
Bacillus subtilis [7] = experiment: Antibacterial activity against Bacillus subtilis UC564 at 1 to 1000 ug/ml after overnight incubation by disc diffusion method; format: functional; summary of the method: as §1
Shigella dysenteriae [8] = experiment: Antibacterial activity against Shigella dysenteriae isolate 3 at 1 to 1000 ug/ml after overnight incubation by disc diffusion method; format: functional
Enterococcus faecalis [9] = experiment: Antibacterial activity against Enterococcus faecalis isolate 29212 at 1 to 1000 ug/ml after overnight incubation by disc diffusion method; format: functional; summary of the method: as §1
Shigella flexneri [10] = experiment: Antibacterial activity against Shigella flexneri DN13 at 1 to 1000 ug/ml after overnight incubation by disc diffusion method; format: functional; summary of the method: as §1
Salmonella typhi [11] = experiment: Antibacterial activity against Salmonella typhi DIRW at 1 to 1000 ug/ml after overnight incubation by disc diffusion method; format: functional; settings: Salmonella enterica subsp. enterica serovar Typhi
Vibrio parahaemolyticus [12] = experiment: Antibacterial activity against Vibrio parahaemolyticus isolate 72016 at 1 to 1000 ug/ml after overnight incubation by disc diffusion method; format: functional; summary of the method: as §1
Micrococcus luteus [13] = experiment: Antibacterial activity against Micrococcus luteus AGD1 at 1 to 1000 ug/ml after overnight incubation by disc diffusion method; format: functional; summary of the method: as §1
Salmonella typhimurium [14] = experiment: Antibacterial activity against Salmonella Typhimurium isolate 11 at 1 to 1000 ug/ml after overnight incubation by disc diffusion method; format: functional, organism-based; settings: Salmonella enterica subsp. enterica serovar Typhimurium; summary of the method: as §1
Escherichia coli [15] = experiment: Antibacterial activity against Escherichia coli ATCC 25938; format: functional
Summary of the method: (§2)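 MIC by broth and agar dilution. Broth: 0.1 ml suspension (2 × 10^6 cfu/ml) in Mueller-Hinton broth with test drug at 1–1000 µg/ml, 37 °C overnight. Agar: serial drug dilutions in Mueller-Hinton agar, spot-inoculated with 2 × 10^6 cfu/spot, 37 °C for 24 h. MIC was the lowest concentration with no visible growth. Antibiotic controls were included.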

Klebsiella pneumoniae [16] = experiment: Antibacterial activity against Klebsiella pneumoniae isolate J/1/4; format: functional; summary of the method: as §2
Staphylococcus aureus [17] = experiment: Antibacterial activity against Staphylococcus aureus ATCC 25923; format: functional; summary of the method: as §2
Pseudomonas aeruginosa [18] = experiment: Antibacterial activity against Pseudomonas aeruginosa ATCC 27853; format: functional; summary of the method: as §2
Vibrio cholerae [19] = experiment: Antibacterial activity against Vibrio cholerae isolate 7201; format: functional
Bacillus subtilis [20] = experiment: Antibacterial activity against Bacillus subtilis UC564; format: functional; summary of the method: as §2
Shigella dysenteriae [21] = experiment: Antibacterial activity against Shigella dysenteriae isolate 3; format: functional
Enterococcus faecalis [22] = experiment: Antibacterial activity against Streptococcus faecalis isolate 29212; format: functional; summary of the method: as §2
Shigella flexneri [23] = experiment: Antibacterial activity against Shigella flexneri DN13; format: functional; summary of the method: as §2
Salmonella typhi [24] = experiment: Antibacterial activity against Salmonella typhi DIRW; format: functional, Salmonella enterica subsp. enterica serovar Typhi; settings: Salmonella enterica
Vibrio parahaemolyticus [25] = experiment: Antibacterial activity against Vibrio parahaemolyticus isolate 72016; format: functional; summary of the method: as §2
Micrococcus luteus [26] = experiment: Antibacterial activity against Micrococcus luteus AGD1; format: functional; summary of the method: as §2
Salmonella typhimurium [27] = experiment: Antibacterial activity against Salmonella Typhimurium isolate 11; format: functional, Salmonella enterica subsp. enterica serovar Typhimurium; settings: Salmonella enterica; summary of the method: as §2

Row | Structure (SMILES) | MIC (Escherichia coli [15]) [mg/L] | MIC (Klebsiella pneumoniae [16]) [mg/L] | MIC (Staphylococcus aureus [17]) [mg/L] | MIC (Pseudomonas aeruginosa [18]) [mg/L] | MIC (Vibrio cholerae [19]) [mg/L] | MIC (Bacillus subtilis [20]) [mg/L] | MIC (Shigella dysenteriae [21]) [mg/L] | MIC (Enterococcus faecalis [22]) [mg/L] | MIC (Shigella flexneri [23]) [mg/L] | MIC (Salmonella typhi [24]) [mg/L] | MIC (Vibrio parahaemolyticus [25]) [mg/L] | MIC (Micrococcus luteus [26]) [mg/L] | MIC (Salmonella typhimurium [27]) [mg/L] | other results
1 | N#Cc1cc(C(=O)c2ccccc2)n2ccc3ccccc3c12 | 256 (≈ 864 µM) | 32 (≈ 108 µM) | 256 (≈ 864 µM) | 64 (≈ 216 µM) | 32 (≈ 108 µM) | 128 (≈ 432 µM) | > 500 | > 500 | > 500 | > 500 | > 500 | > 500 | > 500 | diameter of the inhibition zone (DIZ) (Escherichia coli [1]): 8 mm; diameter of the inhibition zone (DIZ) (Klebsiella pneumoniae [2]): 11 mm; diameter of the inhibition zone (DIZ) (Staphylococcus aureus [3]): 7.5 mm; diameter of the inhibition zone (DIZ) (Pseudomonas aeruginosa [4]): 9.5 mm; diameter of the inhibition zone (DIZ) (Vibrio cholerae [5]): 11 mm; diameter of the inhibition zone (DIZ) (Vibrio cholerae [6]): 11 mm; diameter of the inhibition zone (DIZ) (Bacillus subtilis [7]): 7.5 mm; diameter of the inhibition zone (DIZ) (Shigella dysenteriae [8]): inactive; diameter of the inhibition zone (DIZ) (Enterococcus faecalis [9]): inactive; diameter of the inhibition zone (DIZ) (Shigella flexneri [10]): inactive; diameter of the inhibition zone (DIZ) (Salmonella typhi [11]): inactive; diameter of the inhibition zone (DIZ) (Vibrio parahaemolyticus [12]): inactive; diameter of the inhibition zone (DIZ) (Micrococcus luteus [13]): inactive; diameter of the inhibition zone (DIZ) (Salmonella typhimurium [14]): inactive
2 | COC(=O)c1cc2ccc3ccccc3n2c1C(=O)c1ccccc1 | > 500 | > 500 | > 500 | > 500 | > 500 | > 500 | > 500 | > 500 | > 500 | > 500 | > 500 | > 500 | > 500 | 
3 | CCOC(=O)c1cc(C(=O)c2ccccc2)n2ccc3ccccc3c12 | 64 (≈ 186 µM) | 256 (≈ 746 µM) | 256 (≈ 746 µM) | 64 (≈ 186 µM) | 32 (≈ 93.2 µM) | 64 (≈ 186 µM) | 128 (≈ 373 µM) | 256 (≈ 746 µM) | 256 (≈ 746 µM) | > 500 | 256 (≈ 746 µM) | 500 (≈ 1460 µM) | 256 (≈ 746 µM) | diameter of the inhibition zone (DIZ) (Escherichia coli [1]): 11.2 mm; diameter of the inhibition zone (DIZ) (Klebsiella pneumoniae [2]): 8.5 mm; diameter of the inhibition zone (DIZ) (Staphylococcus aureus [3]): 8.3 mm; diameter of the inhibition zone (DIZ) (Pseudomonas aeruginosa [4]): 11 mm; diameter of the inhibition zone (DIZ) (Vibrio cholerae [5]): 10.2 mm; diameter of the inhibition zone (DIZ) (Vibrio cholerae [6]): 10.2 mm; diameter of the inhibition zone (DIZ) (Bacillus subtilis [7]): 11.4 mm; diameter of the inhibition zone (DIZ) (Shigella dysenteriae [8]): 9.7 mm; diameter of the inhibition zone (DIZ) (Enterococcus faecalis [9]): 7 mm; diameter of the inhibition zone (DIZ) (Shigella flexneri [10]): 7.1 mm; diameter of the inhibition zone (DIZ) (Salmonella typhi [11]): inactive; diameter of the inhibition zone (DIZ) (Vibrio parahaemolyticus [12]): 8 mm; diameter of the inhibition zone (DIZ) (Micrococcus luteus [13]): 8.1 mm; diameter of the inhibition zone (DIZ) (Salmonella typhimurium [14]): inactive
4 | CCOC(=O)c1c(C(=O)OCC)c2c3ccccc3ccn2c1C(=O)c1ccccc1 | 128 (≈ 308 µM) | 128 (≈ 308 µM) | 500 (≈ 1200 µM) | 500 (≈ 1200 µM) | 500 (≈ 1200 µM) | 256 (≈ 616 µM) | > 500 | > 500 | 256 (≈ 616 µM) | 128 (≈ 308 µM) | 128 (≈ 308 µM) | > 500 | > 500 | 
5 | COC(=O)c1c(C(=O)OC)c2ccccn2c1C(=O)c1ccccc1 | > 500 | > 500 | > 500 | 500 (≈ 1480 µM) | > 500 | > 500 | > 500 | > 500 | > 500 | > 500 | > 500 | > 500 | > 500 | 
6 | COC(=O)c1cc2ccccn2c1C(=O)c1ccccc1 | > 500 | > 500 | > 500 | > 500 | > 500 | > 500 | > 500 | > 500 | > 500 | > 500 | > 500 | > 500 | > 500 | 
7 | CC1(C)S[C@@H]2[C@H](NC(=O)[C@H](N)c3ccc(O)cc3)C(=O)N2[C@H]1C(=O)O [AMOXICILLIN] | 0.5 (≈ 1.37 µM) | 128 (≈ 350 µM) | 0.5 (≈ 1.37 µM) | 256 (≈ 701 µM) | 256 (≈ 701 µM) | 0.5 (≈ 1.37 µM) | 64 (≈ 175 µM) | 0.25 (≈ 0.684 µM) | 128 (≈ 350 µM) | 128 (≈ 350 µM) | 256 (≈ 701 µM) | 0.5 (≈ 1.37 µM) | > 1000 | 

Reference: ChEMBL document CHEMBL1781935, “Amberlite-IRA-402 (OH) ion exchange resin mediated synthesis of indolizines, pyrrolo [1,2-a] quinolines and isoquinolines: antibacterial and antifungal evaluation of the products” (2011)
